Measured values reported in ChEMBL document CHEMBL1938298, “Synthesis and characterization of [¹²⁵I]2-iodo N-[(S)-{(S)-1-methylpiperidin-2-yl}(phenyl)methyl]3-trifluoromethyl-benzamide as novel imaging probe for glycine transporter 1” (Bioorg Med Chem, 2011).
The source made the active and inactive calls. The calls are words filed in the database; no cut-off is given here.

Key:
Intestine = assay: Drug uptake in ddY mouse intestine at 11.1 kBq, iv after 15 min by gamma counting; format: ADME, organism-based; settings: in vivo
In short: (§1)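 Male ddY mice (6 weeks, 30–35 g) received about 11.1 kBq [125I]tracer in 0.1 mL i.v. via tail vein. Killed at set times, organs dissected and weighed, radioactivity gamma counted. Reported as % injected dose/g tissue, mean ± SD, n = 5–6.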

Heart = assay: Drug uptake in ddY mouse heart at 11.1 kBq, iv after 5 min by gamma counting; format: ADME, organism-based; settings: in vivo; in short: as §1
Pancreas [1] = assay: Drug uptake in ddY mouse pancreas at 11.1 kBq, iv after 0.5 min by gamma counting; format: ADME, organism-based; settings: in vivo
In short: (§2)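 Male ddY mice (6 weeks, 30–35 g) were given about 11.1 kBq of [125I]tracer in 0.1 mL i.v. via the tail vein. At each time point the animals were killed and organs dissected, weighed and gamma-counted. Uptake is expressed as % injected dose per gram of tissue, mean ± SD, n = 5–6.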

Pancreas [2] = assay: Drug uptake in ddY mouse pancreas at 11.1 kBq, iv after 30 min by gamma counting; format: ADME, organism-based; settings: in vivo, 0.5 h; in short: as §2
Pancreas [3] = assay: Drug uptake in ddY mouse pancreas at 11.1 kBq, iv after 15 min by gamma counting; format: ADME, organism-based; settings: in vivo; in short: as §2
Brain = assay: Drug uptake in ddY mouse brain at 11.1 kBq, iv after 180 min by gamma counting; format: ADME, organism-based; settings: in vivo, 3 h; in short: as §1
[4] = target: T1, Sodium- and chloride-dependent glycine transporter 1 (Rattus norvegicus) (UniProt P28572); assay: Binding affinity to GlyT1 in rat brain medullary region at 0.03 to 0.04 nM preincubated for 20 mins in binding buffer before compound addition measured after 30 mins by autoradiography in presence of 0.01 mM NMDA receptor glycine site antagonist L-701,324 relative to control; format: tissue-based; settings: tested as the 125I-labelled form
T1 sequence (whole entry): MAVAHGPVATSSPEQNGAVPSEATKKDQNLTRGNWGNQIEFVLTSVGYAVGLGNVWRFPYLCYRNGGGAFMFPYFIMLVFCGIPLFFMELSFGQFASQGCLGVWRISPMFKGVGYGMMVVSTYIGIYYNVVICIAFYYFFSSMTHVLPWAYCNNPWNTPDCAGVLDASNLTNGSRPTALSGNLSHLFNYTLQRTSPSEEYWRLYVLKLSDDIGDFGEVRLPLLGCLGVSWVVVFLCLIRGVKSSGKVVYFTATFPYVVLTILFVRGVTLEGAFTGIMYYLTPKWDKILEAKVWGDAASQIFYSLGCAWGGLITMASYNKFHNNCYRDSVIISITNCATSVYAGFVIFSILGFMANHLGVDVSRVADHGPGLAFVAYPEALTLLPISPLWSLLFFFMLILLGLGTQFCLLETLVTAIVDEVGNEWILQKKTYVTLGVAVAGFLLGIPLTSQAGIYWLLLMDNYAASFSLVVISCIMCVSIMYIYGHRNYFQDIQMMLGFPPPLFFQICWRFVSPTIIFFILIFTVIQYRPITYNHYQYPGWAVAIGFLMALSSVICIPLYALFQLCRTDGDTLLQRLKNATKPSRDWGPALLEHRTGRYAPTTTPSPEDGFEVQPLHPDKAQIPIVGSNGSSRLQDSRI
In short: (§3)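 Rat brain sagittal sections (20 µm) preincubated 20 min at 25 °C in Tris-HCl buffer pH 7.5 (NaCl, KCl, MgCl2, CaCl2), then 30 min at 25 °C with [125I] tracer (100 kBq, 0.03–0.04 nM) plus competitor (10 µM; glycine 1 or 10 mM). Cold washes, imaging plate 3 days, ROI PSL minus background per mm². % control from ≥triplicate slices, three rats.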

Mus musculus [5] = assay: In vivo binding affinity to GlyT1 in ddY mouse brain hippocampus at 33.3 kBq, iv after 60 mins in presence of nonradioactive compound 2 mg/kg, iv administered 15 mins prior to compound administration relative to control; format: functional, organism-based; design: dose 2 mg/kg; settings: tested as the 125I-labelled form
In short: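 Male ddY mice (6 W, 30–35 g) were given [125I]5 (ca. 33.3 kBq, 0.1 mL) iv via tail vein. Blocker (2 mg/kg in 30% DMSO/saline) was given iv 15 min before the tracer. Mice were killed 30 or 60 min after injection and the brain regions were dissected and weighed. Gamma counting gave % dose/g, compared with control; n = 5–6.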

[6] = target: T1, Sodium- and chloride-dependent glycine transporter 1 (Rattus norvegicus); assay: Binding affinity to GlyT1 in rat brain striatum at 0.03 to 0.04 nM preincubated for 20 mins in binding buffer before compound addition measured after 30 mins by autoradiography in presence of 0.01 mM GlyT2 inhibitor ORG25543 relative to control; format: tissue-based; settings: tested as the 125I-labelled form
[7] = target: T1, Sodium- and chloride-dependent glycine transporter 1 (Rattus norvegicus); assay: Binding affinity to GlyT1 in rat brain striatum at 0.03 to 0.04 nM preincubated for 20 mins in binding buffer before compound addition measured after 30 mins by autoradiography in presence of GlyT1 inhibitor N-Me-SSR504734 relative to control; format: tissue-based; settings: tested as the 125I-labelled form
[8] = target: T1, Sodium- and chloride-dependent glycine transporter 1 (Rattus norvegicus); assay: Binding affinity to GlyT1 in rat brain thalamus at 0.03 to 0.04 nM preincubated for 20 mins in binding buffer before compound addition measured after 30 mins by autoradiography in presence of 0.01 mM GlyT1 inhibitor SSR504734 relative to control; format: tissue-based; settings: tested as the 125I-labelled form
[9] = target: T1, Sodium- and chloride-dependent glycine transporter 1 (Rattus norvegicus); assay: Binding affinity to GlyT1 in rat brain corpus callosum at 0.03 to 0.04 nM preincubated for 20 mins in binding buffer before compound addition measured after 30 mins by autoradiography in presence of 1 mM GlyT1 substrate glycine relative to control; format: tissue-based; settings: tested as the 125I-labelled form; in short: as §3
Mus musculus [10] = assay: In vivo binding affinity to GlyT1 in ddY mouse brain striatum at 200 kBq, iv after 60 mins by autoradiography relative to control; format: functional, organism-based; settings: tested as the 125I-labelled form
[11] = target: T1, Sodium- and chloride-dependent glycine transporter 1 (Rattus norvegicus); assay: Binding affinity to GlyT1 in rat brain midbrain at 0.03 to 0.04 nM preincubated for 20 mins in binding buffer before compound addition measured after 30 mins by autoradiography in presence of 0.01 mM GlyT1 inhibitor ALX5407 relative to control; format: tissue-based; settings: tested as the 125I-labelled form; in short: as §3
[12] = target: T1, Sodium- and chloride-dependent glycine transporter 1 (Rattus norvegicus); assay: Binding affinity to GlyT1 in rat brain corpus callosum at 0.03 to 0.04 nM preincubated for 20 mins in binding buffer before compound addition measured after 30 mins by autoradiography relative to control; format: tissue-based; settings: tested as the 125I-labelled form
In short: (§4)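 Rat brain sagittal sections (20 µm), 20 min preincubation at 25 °C in Tris-HCl pH 7.5 binding buffer, then [125I] tracer (100 kBq, 0.03–0.04 nM) for 30 min at 25 °C. Nonspecific binding taken with 10 µM unlabeled ligand. Imaging-plate read-out as (PSL−BG)/mm². Mean ± SD, n = 4–5 from at least three rats; Mann–Whitney U-test.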

[13] = target: T1, Sodium- and chloride-dependent glycine transporter 1 (Rattus norvegicus); assay: Binding affinity to GlyT1 in rat brain thalamus at 0.03 to 0.04 nM preincubated for 20 mins in binding buffer before compound addition measured after 30 mins by autoradiography in presence of 10 mM GlyT1 substrate glycine relative to control; format: tissue-based; settings: tested as the 125I-labelled form
[14] = target: T1, Sodium- and chloride-dependent glycine transporter 1 (Rattus norvegicus); assay: Binding affinity to GlyT1 in rat brain midbrain at 0.03 to 0.04 nM preincubated for 20 mins in binding buffer before compound addition measured after 30 mins by autoradiography in presence of 0.01 mM GlyT1 inhibitor SSR504734 relative to control; format: tissue-based; settings: tested as the 125I-labelled form; in short: as §3
[15] = target: T1, Sodium- and chloride-dependent glycine transporter 1 (Rattus norvegicus); assay: Binding affinity to GlyT1 in rat brain hippocampus at 0.03 to 0.04 nM preincubated for 20 mins in binding buffer before compound addition measured after 30 mins by autoradiography relative to control; format: tissue-based; settings: tested as the 125I-labelled form; in short: as §4

Row | Drug uptake (Intestine) [% ID/g] | Drug uptake (Heart) [% ID/g] | Drug uptake (Pancreas [1]) [% ID/g] | Drug uptake (Pancreas [2]) [% ID/g] | Drug uptake (Pancreas [3]) [% ID/g] | Drug uptake (Brain) [% ID/g] | Activity [4] [%] | Activity [6] [%] | Activity [7] [%] | Activity [8] [%] | Activity [9] [%] | Activity [11] [%] | Activity [12] | Activity [13] [%] | Activity [14] [%] | Activity [15] | Structure (SMILES) | Activity (Mus musculus [5]) | Activity (Mus musculus [10])
1 | 3.25 | 5.17 | 1.18 | 12.02 | 7.93 | 0.73 | – | – | – | – | – | – | – | – | – | – | CN1CCCC[C@H]1[C@@H](NC(=O)c1cccc(C(F)(F)F)c1[125I])c1ccccc1 | – | –
2 | – | – | – | – | – | – | 104 | 104 | 32.2 | 29.6 | 94.1 | 36.2 | Active | 52.7 | 28.9 | inactive | CN1CCCC[C@H]1[C@@H](NC(=O)c1cccc(C(F)(F)F)c1I)c1ccccc1 | Active | inactive
